An excerpt weighted towards active compounds, which were near 1.9% of everything screened.
TDP2 absorb – human TDP2 enzyme inhibitors, primary screen, biochemical, epi absorbance, recombinant enzyme; Tyrosyl-DNA phosphodiesterase 2 (Homo sapiens), O95551; T5PNP hydrolysis, p-nitrophenol absorbance 415 nm; 0.34% of 370,000 active; inhibition, % at 12.8 µM;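 active = inhibition above the mean of all tested compounds plus 3 SD, set per campaign, cut at about 25% in these data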;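 note: 0% = DMSO with enzyme and 100% = buffer with substrate but no TDP2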
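Evaluation: % inhibition relative to enzyme-containing and enzyme-free wells. Material: recombinant human TDP2. Benchmarks: enzyme-free and DMSO wells. Timing: enzyme reaction with compound for 2 h at 37 °C. Compound dosing: 12.8 µM only. Measured by: p-Nitrophenol epi absorbance. Reagent: T5PNP substrate at 5 mM, a TopII-DNA adduct mimic. Replication: single well per compound.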
LEDGF integ inh – blockers of LEDGF/p75-dependent integrase strand transfer – biochemical, TR-FRET, high throughput, primary screen. TR-FRET IN-LEDGF/p75 DNA integration, Eu/Cy5. inhibition, % at 3.7 µM. AID 743269, 2014. HIV-1 integrase (with human LEDGF/p75). 0.64% of 370,000 active;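 active = inhibition above the screen-wide mean plus 3 SD, cut at about 13% in these data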;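 note: signal is the Cy5 over europium emission ratio at 671 and 618 nm; 0% = plate median of compound wells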
UHRF1 MBD2 ctr – UHRF1 methylated DNA binding inhibitors, primary screen, counter-screen for MBD2 inhibitor project, biochemical, TR-FRET, human UHRF1, single concentration. E3 ubiquitin-protein ligase UHRF1 (Homo sapiens), Q96T88. UHRF1 binding to methylated oligo. inhibition, % at 4.4 µM. 0.75% of 370,000 active. AID 687016, 2013; in the data active = inhibition above about 21%;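 note: UHRF1 SRA domain binding a hemimethylated CpG hairpin DNA probe; 0% = median of test compound wells and 100% = reference inhibitor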
Target sequence (Q96T88 whole entry, looked up, the tested form may be a part): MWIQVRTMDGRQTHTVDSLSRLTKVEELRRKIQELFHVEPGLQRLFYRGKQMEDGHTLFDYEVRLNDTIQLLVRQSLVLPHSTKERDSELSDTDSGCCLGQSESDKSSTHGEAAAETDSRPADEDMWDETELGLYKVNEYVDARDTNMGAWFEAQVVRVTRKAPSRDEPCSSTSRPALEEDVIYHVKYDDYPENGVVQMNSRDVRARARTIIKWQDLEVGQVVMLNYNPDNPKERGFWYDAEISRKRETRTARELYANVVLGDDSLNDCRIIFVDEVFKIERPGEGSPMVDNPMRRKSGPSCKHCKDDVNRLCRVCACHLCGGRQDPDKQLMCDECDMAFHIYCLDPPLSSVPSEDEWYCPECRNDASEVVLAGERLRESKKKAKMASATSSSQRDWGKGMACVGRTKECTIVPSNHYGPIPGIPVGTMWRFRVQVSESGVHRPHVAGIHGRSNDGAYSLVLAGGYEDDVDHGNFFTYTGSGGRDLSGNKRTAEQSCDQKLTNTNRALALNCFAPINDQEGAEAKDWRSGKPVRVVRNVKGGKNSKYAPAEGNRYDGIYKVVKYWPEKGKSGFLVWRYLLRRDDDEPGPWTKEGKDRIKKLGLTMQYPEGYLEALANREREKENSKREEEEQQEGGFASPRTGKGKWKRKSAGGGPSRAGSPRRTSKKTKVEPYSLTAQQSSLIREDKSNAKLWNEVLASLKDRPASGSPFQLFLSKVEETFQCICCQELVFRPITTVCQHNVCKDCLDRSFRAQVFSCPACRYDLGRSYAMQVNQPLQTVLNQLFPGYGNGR
MBD2 DNA inh – inhibitors of MBD2 binding to methylated DNA, primary screen, biochemical, TR-FRET, DNA-binding domain, human | inhibition, % at 4.4 µM | MBD2 binding to methylated oligonucleotide | 0.31% of 370,000 active | Methyl-CpG-binding domain protein 2 (Homo sapiens), Q9UBB5; in the data active = inhibition above about 13%
Rin1-Abl PPI inh – inhibitors of Rin1-Abl protein binding, primary screen, biochemical, TR-FRET | inhibition, % at 7.35 µM | Tyrosine-protein kinase ABL1 (Homo sapiens) + Ras and Rab interactor 1 (Homo sapiens), … | 0.4% of 360,000 active | AID 588664, 2011; in the data active = inhibition above about 5%, passing the limit was not always enough
TDP2 inh conf – human TDP2 enzyme inhibitors, retest, confirmation, biochemical, epi absorbance, recombinant enzyme; 22% of 1,100 active; absorbance read-out; inhibition, % at 12.8 µM; AID 743263, 2014; shares compounds with TDP2 absorb; in the data active = inhibition above about 25%;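 note: 0% = vehicle with enzyme and 100% = no enzyme buffer only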
IN multimer act – HIV-1 IN multimer formation enhancers, counter-screen for LEDGF/p75 integration inhibitor project, biochemical, TR-FRET; shares compounds with LEDGF integ inh; activation, % at 7.7 µM; TR-FRET HIV-1 integrase multimerization; 17% of 2,000 active; in the data active = activation above about 8.9%
TRFRET interf – TR-FRET optical interference artefacts, confirmation, artefact control for LEDGF/p75-dependent integration inhibitor project, biochemical, HIV-1 IN multimerization; shares compounds with LEDGF integ inh; TR-FRET optical interference counterscreen; inhibition, % at 7.7 µM; 2,000 tested, under 10 active;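 active = inhibition above the mean over all tested compounds plus 3 SD, which no compound reached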;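 note: 0% = integrase with antibodies and DMSO and 100% = antibodies without integrase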
LEDGF integ conf – inhibitors of HIV-1 IN-LEDGF/p75 DNA integration, confirmation, biochemical, TR-FRET. shares compounds with LEDGF integ inh. TR-FRET LEDGF/p75-dependent HIV-1 integration. inhibition, % at 3.7 µM. 36% of 2,000 active. AID 1053136, 2014; in the data active = inhibition above about 14%
* marks the source's active call; other numbers are inactive results; nt = no result given.

SMILES	TDP2 absorb	LEDGF integ inh	UHRF1 MBD2 ctr	MBD2 DNA inh	Rin1-Abl PPI inh	TDP2 inh conf	IN multimer act	TRFRET interf	LEDGF integ conf
O=C(c1cc(COc2c(F)cccc2F)on1)N1CCC(c2ccccc2Cl)C1 (configuration not stated)	-18	1	4	3	4	nt	nt	nt	nt
C/C=C/C(=O)N1CC2(CC(c3cccc(NC(=O)CC)c3)=NO2)C[C@H]1C(N)=O (some centres not stated)	-8	-5	-1	-3	0	nt	nt	nt	nt
C#CCCC(=O)Nc1sc2c(c1-c1nc3ccccc3s1)CCN(C(C)C)C2	1	-2	-24	7	nt	nt	nt	nt	nt
O=C(CN(c1cccc([N+](=O)[O-])c1)S(=O)(=O)c1ccccc1)N1CCCCC1	7	-1	-1	3	-3	nt	nt	nt	nt
Cc1ccc(-c2c(C(=O)NCC(C)C)oc(=O)c3ccccc23)cc1	-4	-1	0	-3	nt	nt	nt	nt	nt
CCn1c2ccccc2c2cc(C=Nn3c(-c4ccccc4C)n[nH]c3=S)ccc21	-3	-1	2	9	nt	nt	nt	nt	nt
CCc1nnc(N/N=C/c2ccccc2Cl)n1N	61*	46*	9	-4	-6	-2	0	-1	-1
CN(C)c1ccc(N/C=C/C(=O)C(C)(C)C)cc1	55*	25*	13	-1	-2	-4	12*	-43	1
CCCCOCCCNC(=O)C[C@H]1C[C@@]2(C(=O)OC)C(=C[C@H](C(C)(C)C)O[C@@H]2C)N(Cc2ccc(Cl)cc2Cl)C1=O	-1	20*	-1	-6	nt	nt	0	-2	-7
COC(=O)c1cc(S(=O)(=O)NCc2ccc(Br)cc2)c[nH]1	4	1	-2	-4	0	nt	nt	nt	nt
CCOC(=O)C1=C(c2ccccc2)N=c2s/c(=C\c3ccco3)c(=O)n2C1c1cccs1 (configuration not stated)	-1	16*	8	5	4	nt	1	-7	23*
CC1=NN(c2ccccc2)C(=O)/C1=C/c1ccc[nH]1	-2	-1	-8	-3	-3	nt	nt	nt	nt
O=[N+]([O-])c1cc2oc3c(c2c(C=NCc2ccccc2)c1O)CCCC3	8	25*	-8	-7	-1	nt	1	-6	71*
O=C(CN1CCN(S(=O)(=O)c2ccccc2)CC1)NC1CC1	0	2	-1	0	2	nt	nt	nt	nt
CCOC(=O)C1CCCN(Cc2ccccc2Cl)C1 (configuration not stated)	5	16*	-3	0	-2	nt	-2	12	2
Nn1cnnc1N/N=C/c1ccccc1C(F)(F)F	51*	47*	7	-1	-1	-2	2	-7	-6
CCc1ccc(Cn2c(=O)n(Cc3ccc(C(=O)NCCCOC)cc3)c(=O)c3ccccc32)cc1	-2	0	0	-3	nt	nt	nt	nt	nt
CN1c2ccccc2C(C)(C)C12C=Nc1c(cc(N3CCOCC3)c3ccccc13)O2 (configuration not stated)	53*	14*	8	-7	3	12	2	-6	-1
COc1ccccc1Nc1nnc(SCc2cc(=O)n3cc(C)ccc3n2)s1	-12	36*	-1	-3	0	nt	2	-8	-3
O=C(CCCCC(=O)Nc1ccccc1)Nc1ccccc1	5	0	1	3	1	nt	nt	nt	nt
Cc1sc2ncnc(N(C)CCc3ccccn3)c2c1C	26*	3	1	2	-3	10	nt	nt	nt
COc1ccc(-c2cc(C(=O)Nc3ccc(C)c(C)c3)no2)cc1	-11	6	3	-2	0	nt	nt	nt	nt
Cc1ccc(C(=O)Nc2c(-c3ccc(Cl)cc3)[nH][nH]c2=O)cc1	61*	14*	4	2	4	27*	4	-12	1
CCCCC(=O)NNC(=O)CC(=O)Nc1ccccc1C(=O)O	15	-3	2	0	-1	nt	nt	nt	nt
Cc1nnc(N/N=C/c2ccc(-c3ccc(Br)cc3)o2)n1N	57*	49*	2	-6	-2	1	0	1	-5
SMILES	TDP2 absorb	LEDGF integ inh	UHRF1 MBD2 ctr	MBD2 DNA inh	Rin1-Abl PPI inh	TDP2 inh conf	IN multimer act	TRFRET interf	LEDGF integ conf
CCOC(=O)c1c2c(n(Cc3ccccc3)c1C)C(=O)C(=O)c1ccccc1-2	51*	17*	2	-9	3	73*	3	-9	72*
CN(C1=C(N2CCCCC2)C(=O)c2ccccc2C1=O)c1ccccc1	35*	16*	5	9	-4	2	2	-11	3
Cc1ccc(C)c(-n2c3nc(=O)[nH]c(=O)c-3cc3cc([N+](=O)[O-])ccc32)c1	52*	21*	10	-4	-2	40*	-3	10	21*
Cc1ccc(NC(=O)C2CCN(S(=O)(=O)c3ccccc3)CC2)cc1	30*	-4	-2	-6	2	6	nt	nt	nt
O=C(NCc1ccccc1F)c1ccc(S(=O)(=O)N2CCCC2)cc1	7	-1	2	2	2	nt	nt	nt	nt
S=C(Nc1ccc2nsnc2c1)N1CCCCC1	76*	17*	6	-5	-1	54*	1	-2	5
COC1=C[C@H](C(=O)NCc2ccc(OC)cc2)C(C)C(c2ccccc2)CC1=O (some centres not stated)	4	5	4	2	nt	nt	nt	nt	nt
COc1ccc(/C=N/Nc2nnc(C)n2N)cc1OC	54*	48*	8	3	-4	-3	0	-1	-14
Oc1ccc(-c2nn[nH]n2)c2cccnc12	-4	-5	0	1	nt	nt	nt	nt	nt
CCCOc1nccc2c1n(C)c(=O)n2C	-5	0	-1	-4	nt	nt	nt	nt	nt

Bioassay records as filed in PubChem.
